According to ChEMBL document CHEMBL5614410, “Design, Synthesis, and Evaluation of p53Y220C Acetylation Targeting Chimeras (AceTACs)” (J Med Chem, 2024):
Activity calls are given as the source filed them. The calls are words filed in the database; no cut-off is given here.

Legend:
[1] = test system: CREB-binding protein/Histone acetyltransferase p300/Cellular tumor antigen p53 (Homo sapiens), P04637+Q09472+Q92793 [Y220C]; test: AceTAC activity at FLAG-tagged p53Y220C mutant (unknown origin) expressed in human NCI-H1299 cells expressing p300/CBP assessed as increase in p53 acetylation at lysine 382 residue at 10 uM incubated for 24 hrs by western blot analysis relative to control; format: cell-based
Procedure, shortened: (§1)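 NCI-H1299 (p53Y220C) cells were treated at 0.1–10 μM (0.1, 0.3, 1, 3 or 10 μM) for 24 h. Lysates were Western blotted for p53 and p53K382ac, with vinculin as loading control. p53K382ac was normalised to total p53Y220C and quantified from two or three independent experiments.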

NCI-H1299 = test: Antiproliferative activity against human NCI-H1299 cells expressing p53Y220C mutant assessed as reduction in cell viability incubated for 3 days by WST-8 assay; format: functional; conditions: NCI-H1299, 72 h, time 3 day
Procedure, shortened: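 NCI-H1299 p53Y220C cells were exposed to compound over a concentration range for 72 h, in some runs after 72 h of control or p300 siRNA, before the viability read-out. Values are mean ± SD of three independent experiments.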

[2] = test system: CREB-binding protein/Histone acetyltransferase p300/Cellular tumor antigen p53 (Homo sapiens), P04637+Q09472+Q92793 [Y220C]; test: AceTAC activity at FLAG-tagged p53Y220C mutant (unknown origin ) expressed in human NCI-H1299 cells expressing p300/CBP assessed as increase in p53 acetylation at lysine 382 residue at 1 uM incubated for 24 hrs by western blot analysis; format: cell-based
Procedure, shortened: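 NCI-H1299 cells stably expressing p53Y220C, treated 24 h at 1 or 10 μM. Lysates were Western blotted for total p53 and p53 K382ac, with vinculin as loading control. Blots are representative of at least two independent experiments.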

[3] = test system: CREB-binding protein/Histone acetyltransferase p300/Cellular tumor antigen p53 (Homo sapiens), P04637+Q09472+Q92793 [Y220C]; test: AceTAC activity at FLAG-tagged p53Y220C mutant (unknown origin) expressed in human NCI-H1299 cells expressing p300/CBP assessed as stabilization of protein by measuring increase in aggregation temperature at 100 uM incubated for 1 hr at 32 to 50 degC by CETSA analysis; format: cell-based
Procedure, shortened: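 For CETSA, NCI-H1299 (p53Y220C) stable cells were treated with DMSO or 100 μM compound for 1 h, then heated at 32 to 50 °C. Soluble p53 was detected by Western blot. Representative of at least two independent experiments.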

[4] = test system: CREB-binding protein/Histone acetyltransferase p300/Cellular tumor antigen p53 (Homo sapiens), P04637+Q09472+Q92793 [Y220C]; test: AceTAC activity at FLAG-tagged p53Y220C mutant (unknown origin) expressed in human NCI-H1299 cells expressing p300/CBP assessed as fold increase in p53 acetylation at lysine 382 residue at 10 uM incubated for 24 hrs by western blot analysis relative to control; format: cell-based
Procedure, shortened: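 NCI-H1299 (p53Y220C) cells were exposed to 1, 3 and 10 μM for 24 h, then Western blotted. The K382ac signal was normalized to total p53Y220C and quantified from two independent experiments (±SD), relative to DMSO.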

[5] = molecular target: CREB-binding protein/Histone acetyltransferase p300/Cellular tumor antigen p53 (Homo sapiens, UniProt P04637+Q09472+Q92793, Y220C); test: AceTAC activity at FLAG-tagged p53Y220C mutant (unknown origin) expressed in human NCI-H1299 cells expressing p300/CBP assessed as increase in p53 acetylation at lysine 382 residue incubated for 24 hrs by western blot analysis; format: cell-based; procedure, shortened: as §1
[6] = test system: Cellular tumor antigen p53 (Homo sapiens), P04637 [Y220C]; test: Stabilization of p53Y220C mutant (unknown origin) assessed as increase in melting temperature by […]
[7] = test system: Cellular tumor antigen p53 (Homo sapiens), P04637 [Y220C]; test: Stabilization of p53Y220C mutant (unknown origin) expressed in human NCI-H1299 cells assessed as increase in melting temperature incubated for 1 hr by CETSA analysis; format: cell-based
Procedure, shortened: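 CETSA: NCI-H1299 (p53Y220C) stable cells were treated with DMSO or 100 μM for 1 h, then heated from 32 to 50 °C. Soluble p53 was detected by Western blot. Results are representative of at least two independent experiments.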

CCn1c2ccc(CNCCOCCOCCOCCOCCC(=O)NCCOc3ccc(CCc4nc5cc(-c6c(C)noc6C)ccc5n4CCN4CCOCC4)cc3F)cc2c2ccc(-c3cc(C)cs3)cc21
Activity [1]: 198%
GI50 (NCI-H1299): 4 µM
Activity [2]: Active

CCn1c2ccc(CNCCOCCOCCOCCn3cc(COc4ccc(CCc5nc6cc(-c7c(C)noc7C)ccc6n5CCN5CCOCC5)cc4F)nn3)cc2c2ccc(-c3cc(C)cs3)cc21
ΔTm [3]: 4 °C
fold change (FC) [4]: 4
EC50 [5]: 1.87 µM

CCn1c2ccc(CNCCCCCCCC(=O)NCCOc3ccc(CCc4nc5cc(-c6c(C)noc6C)ccc5n4CCN4CCOCC4)cc3F)cc2c2ccc(-c3cc(C)cs3)cc21
Activity [1]: 196%
GI50 (NCI-H1299): 4 µM
Activity [2]: Active

CCn1c2ccc(CNCCOCCC(=O)NCCOc3ccc(CCc4nc5cc(-c6c(C)noc6C)ccc5n4CCN4CCOCC4)cc3F)cc2c2ccc(-c3cc(C)cs3)cc21
Activity [1]: 186%
GI50 (NCI-H1299): 4 µM
Activity [2]: Active

CCn1c2ccc(CNCCCCCCCCC(=O)NCCOc3ccc(CCc4nc5cc(-c6c(C)noc6C)ccc5n4CCN4CCOCC4)cc3F)cc2c2ccc(-c3cc(C)cs3)cc21
Activity [1]: 103%
GI50 (NCI-H1299): 5 µM
Activity [2]: Active

CCn1c2ccccc2c2cc(CNC)ccc21
ΔTm [6]: 1 °C

CCn1c2ccc(CNCCCCCC(=O)NCCOc3ccc(CCc4nc5cc(-c6c(C)noc6C)ccc5n4CCN4CCOCC4)cc3F)cc2c2ccc(-c3cc(C)cs3)cc21
Activity [1]: 176%
GI50 (NCI-H1299): 4 µM
Activity [2]: Active

C=C(C)C(=O)n1cc(C)c2c(-c3ccc4c(c3)CCN(C)C4)cncc21
ΔTm [7]: 8.3 °C
